Source: ChEMBL document CHEMBL1135476, “Synthesis and structure-activity relationship study of potent trypanocidal thio semicarbazone inhibitors of the trypanosomal cysteine protease cruzain” (J Med Chem, 2002)

Columns and labels:
Trypanosoma cruzi [1] = test: Trypanocidal activity in infected host cells; assay type: functional
Outline: (§1)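 Irradiated (5000 rad) J774 macrophages were plated 24 h before infection with ~10^6 T. cruzi Y-strain trypomastigotes per well; the trypomastigotes came from BESM cell culture supernatants. Parasites were removed at 2 h, then compound was given at 10 μM (stocks 10 mM in DMSO) in RPMI-1640 with FCS at 37 °C, 5% CO2, refreshed every 48 h. DMSO blank served as control. Cultures were followed by phase microscopy for up to […], scoring intracellular cycle duration and host-cell survival and toxicity.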

Cruzipain = Cruzipain (Trypanosoma cruzi, UniProt P25779); test: Inhibitory activity against Trypanosoma cruzi cathepsin L-like protease (cruzain) was determined using purified recombinant protein
Outline: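 Purified recombinant cruzain (1 nM) preincubated 5 min at room temperature with inhibitor (20-50000 nM; seven concentrations) in 100 mM sodium acetate, 5 mM DTT, pH 5.50. DMSO 0.7% in assay. IC50 read graphically from linear portion of inhibition vs log[I], at least two points in linear range.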

Trypanosoma cruzi [2] = test: Tested for the trypanocidal property against infected host cells (Trypanosoma cruzi) using a cell culture assay.; assay type: functional; outline: as §1
Trypanosoma cruzi [3] = test: Tested for the trypanocidal property against infected host cells (Trypanosoma cruzi) using a cell culture assay; assay type: functional; outline: as §1

Chain of Cruzipain (P25779 whole entry): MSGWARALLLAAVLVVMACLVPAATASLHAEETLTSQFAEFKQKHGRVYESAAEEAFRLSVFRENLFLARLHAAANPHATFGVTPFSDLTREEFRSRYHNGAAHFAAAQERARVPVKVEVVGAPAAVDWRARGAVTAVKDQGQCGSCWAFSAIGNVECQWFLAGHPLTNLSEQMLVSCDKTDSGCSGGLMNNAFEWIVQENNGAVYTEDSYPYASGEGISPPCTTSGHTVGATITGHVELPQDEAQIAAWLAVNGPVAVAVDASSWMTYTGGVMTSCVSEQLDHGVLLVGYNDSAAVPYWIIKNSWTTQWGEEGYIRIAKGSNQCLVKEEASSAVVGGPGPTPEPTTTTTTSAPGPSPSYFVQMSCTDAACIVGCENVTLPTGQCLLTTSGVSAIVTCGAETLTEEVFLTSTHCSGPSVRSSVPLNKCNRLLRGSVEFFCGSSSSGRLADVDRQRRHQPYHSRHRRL

| SMILES | IC50 (Cruzipain) [µM] | also measured |
| --- | --- | --- |
| CC/C(=N\N=C(\N)S)c1cc(C(F)(F)F)cc(C(F)(F)F)c1 | 0.02 | Cell survived (Trypanosoma cruzi [1]): 20 days |
| COc1ccc2ccccc2c1/C=N/N=C(/N)S | 0.56 | Cell survived (Trypanosoma cruzi [2]): 5 days |
| C/C(=N\N=C(\N)S)c1ccc(Cl)s1 | 1.9 |  |
| C/C(=N\N=C(\N)S)c1ccc(N2CCOCC2)cc1 | > 10 |  |
| CC1CN(C(=N)S)N=C1c1cccc(Br)c1 (stereo not drawn) |  | Cell survived (Trypanosoma cruzi [1]): >22 days |
| NC(=S)N/N=C/c1ccc(-c2ccc(Br)cc2)o1 | 0.28 |  |
| CCCCCCNC(=S)N1CCC(c2cccc(Br)c2)=N1 | 1.4 |  |
| CC/C(=N\N=C(/S)Nc1ccccc1)c1cccc(Br)c1 | > 10 |  |
| S=C(NCCN1CCOCC1)N1CCC(c2cccc(Br)c2)=N1 | > 10 |  |
| N=C(S)N/N=C/c1ccccc1C(F)(F)F | > 10 |  |
| CC/C(=N\NC(N)=O)c1cccc(Cl)c1 | > 10 |  |
| CC/C(=N\N=C(\N)S)c1ccc2cc(OC)ccc2c1 | > 10 |  |
| N=C(S)N/N=C/c1cc(C(F)(F)F)cc(C(F)(F)F)c1 | 0.32 |  |
| CC/C(=N\N=C(/S)NCc1ccco1)c1cccc(Br)c1 | > 10 |  |
| COc1ccccc1-c1ccc(/C=N/N=C(/N)S)o1 | 0.28 | Cell survived (Trypanosoma cruzi [3]): 8 days |
| N/C(S)=N/N=C/c1cccc(Br)c1 | 1.3 | Cell survived (Trypanosoma cruzi [1]): 8 days |
| CC1CN(C(=N)S)N=C1c1cccc(Cl)c1 (stereo not drawn) | 0.23 | Cell survived (Trypanosoma cruzi [1]): >41 days |
| CC/C(=N\N=C(\N)S)c1cccc(C(F)(F)F)c1 | 0.05 | Cell survived (Trypanosoma cruzi [2]): >41 days |
| C/C(=N\N=C(\N)S)c1ccccc1Br | 3.9 |  |
| FC(F)(F)c1cccc(NC(=S)N2CCC(c3cccc(Cl)c3)=N2)c1 | 1.7 |  |
| CC/C(=N\N=C(\N)S)c1ccc(Br)cc1 | > 10 |  |
| CC/C(=N\N=C(\N)S)c1ccc(Cl)c(Cl)c1 | 0.02 | Cell survived (Trypanosoma cruzi [1]): 9 days |
| N/C(S)=N/N=C/c1ccc(Cl)c(Cl)c1 | 0.46 |  |
| C/C(=N\N=C(\N)S)c1ccccc1Cl | > 10 |  |
| C/C(=N\N=C(\N)S)c1ccc(Br)s1 | 3.8 |  |
| N/C(S)=N/N=C/c1cccn1S(=O)(=O)c1ccccc1 | 2.8 |  |

| SMILES | IC50 (Cruzipain) [µM] | also measured |
| --- | --- | --- |
| N=C(S)N/N=C/c1cccc(C(F)(F)F)c1 | 0.48 |  |
| CC/C(=N\N=C(\N)S)c1ccc(OC)cc1 | > 10 |  |
| S=C(Nc1ccccc1)N1CCC(c2cccc(Br)c2)=N1 | > 10 |  |
| C/N=C(\S)N1CCC(c2cccc(Br)c2)=N1 | > 10 |  |
| CCC(NNC(N)=S)c1cccc(Br)c1 (stereo not drawn) | > 10 |  |
| Cn1nc(C(F)(F)F)cc1-c1ccc(/C=N/N=C(/N)S)s1 | 7 |  |
| CC/C(=N\N=C(\N)S)c1ccc(Cl)cc1 | > 10 |  |
| CC/C(=N\NC(N)=O)c1cc(C(F)(F)F)cc(C(F)(F)F)c1 | > 10 |  |
| C/C(=N\NC(N)=O)c1cccc(C(F)(F)F)c1 | > 10 |  |
| CC/C(=N\NC(N)=O)c1cccc(Br)c1 | > 10 |  |
| CC/C(=N\N=C(/S)NCCN1CCNCC1)c1cccc(Br)c1 | > 10 |  |
| N/C(S)=N/N=C/c1ccc(-c2ccc(Cl)cc2)o1 | 0.3 | Cell survived (Trypanosoma cruzi [3]): 15 days |
| C/C(=N\NC(N)=O)c1cccc(Br)c1 | > 10 |  |
| NC(=S)N1CCC(c2ccc(Cl)c(Cl)c2)=N1 | 0.06 | Cell survived (Trypanosoma cruzi [1]): >41 days |
| CC/C(=N\N=C(\N)S)c1cccc(F)c1 | > 10 |  |
| NC(=O)N/N=C/c1ccc(-c2ccc(Cl)cc2)o1 | > 10 |  |
| C/C(=N\N=C(\N)S)c1cccc(Br)c1 |  | Cell survived (Trypanosoma cruzi [1]): 22 days |
| CC1CN(C(=N)S)N=C1c1ccc(Cl)c(Cl)c1 (stereo not drawn) | 0.07 | Cell survived (Trypanosoma cruzi [1]): 15 days |
| CC/C(=N\N=C(/S)NC)c1cccc(Br)c1 | > 10 |  |
| CC/C(=N\N=C(/S)Nc1ccc(C(F)(F)F)cc1)c1cccc(Br)c1 (stereo in doubt) | > 10 |  |
| C/C(=N\NC(N)=O)c1ccc(Cl)c(Cl)c1 | > 10 |  |
| NC(=S)N1CCC(c2cccc(Br)c2)=N1 | 0.2 | Cell survived (Trypanosoma cruzi [1]): 5 days |
| CC/C(=N\N=C(\N)S)c1ccccc1 | > 10 |  |
| S=C(NCc1ccco1)N1CCC(c2cccc(Br)c2)=N1 | > 10 |  |
| CC/C(=N\N=C(\N)S)c1cccc(Cl)c1 | 0.22 | Cell survived (Trypanosoma cruzi [2]): 22 days |
| CC1CN(C(=N)S)N=C1c1cccc(C(F)(F)F)c1 (stereo not drawn) | 0.04 | Cell survived (Trypanosoma cruzi [1]): >41 days |

| SMILES | IC50 (Cruzipain) [µM] | also measured |
| --- | --- | --- |
| CC/C(=N\N=C(\N)S)c1cccc(Br)c1 |  | Cell survived (Trypanosoma cruzi [2]): >46 days |
| COc1cccc(/C(C)=N/N=C(/N)S)c1 | > 10 |  |
| NC(=S)N1CCC(c2cccc(Cl)c2)=N1 | 0.27 | Cell survived (Trypanosoma cruzi [1]): 5 days |
| CC/N=C(\S)N/N=C(\CC)c1cccc(Br)c1 | > 10 |  |
| CC/N=C(\S)N1CCC(c2cccc(Br)c2)=N1 | > 10 |  |
| C/C(=N\N=C(\N)S)c1cccc(C(F)(F)F)c1 | 0.17 | Cell survived (Trypanosoma cruzi [1]): 15 days |
| C/C(=N\N=C(\N)S)c1cc(C(F)(F)F)cc(C(F)(F)F)c1 | 0.06 | Cell survived (Trypanosoma cruzi [1]): 7 days |
| CC/C(=N\NC(N)=O)c1cccc(C(F)(F)F)c1 | > 10 |  |
| N=C(S)N1CCC(c2cccc(C(F)(F)F)c2)=N1 | 0.08 | Cell survived (Trypanosoma cruzi [1]): 5 days |
| FC(F)(F)c1ccc(NC(=S)N2CCC(c3cccc(Br)c3)=N2)cc1 | > 10 |  |
| CC/C(=N\N=C(/S)NC(C)C)c1cccc(Br)c1 | > 10 |  |
| COc1ccc(/C=N/NC(N)=S)cc1O | > 10 |  |
| N/C(S)=N/N=C/c1cccc(Cl)c1Cl | > 10 |  |
| S=C(Nc1cccc(Cl)c1)N1CCC(c2cccc(Br)c2)=N1 | 1 | Cell survived (Trypanosoma cruzi [1]): 5 days |
| N/C(S)=N/N=C/c1ccc(-c2cccc(Cl)c2)o1 | 0.14 |  |
| CC/C(=N\N=C(/S)Nc1ccc(C(F)(F)F)cc1)c1cccc(Br)c1 (stereo in doubt; 5c) | 1.6 | Cell survived (Trypanosoma cruzi [1]): 5 days |
| N/C(S)=N/N=C/c1cc(Cl)cc(Cl)c1 | 0.56 |  |
| NC(=O)N/N=C/c1ccc(-c2cccc(Cl)c2)o1 | > 10 |  |
| N/C(S)=N/N=C/c1cc(C#Cc2ccccc2)cs1 | > 10 |  |
| CC/C(=N\N=C(\N)S)c1ccc(Cl)cc1Cl | > 10 |  |
| C/C(=N\NC(N)=O)c1cccc(Cl)c1 | > 10 |  |
| NC(=O)N/N=C/c1ccc(-c2ccc(Br)cc2)o1 | > 10 |  |
| CN(C)c1ccc(/C=N/N=C(/N)S)c2ccccc12 | > 10 |  |
| CC(C)/N=C(\S)N1CCC(c2cccc(Br)c2)=N1 | > 10 |  |
| CC/C(=N\NC(N)=O)c1ccc(Cl)c(Cl)c1 | > 10 |  |
| C/C(=N\N=C(\N)S)c1ccc(Cl)c(Cl)c1 | 0.05 | Cell survived (Trypanosoma cruzi [1]): >41 days |
